According to ChEMBL document CHEMBL1122480, “Synthesis and pharmacological studies of 4,4-disubstituted piperidines: a new class of compounds with potent analgesic properties” (J Med Chem, 1983):

What was measured:
Mus musculus [1] = assay: Analgesic activity in tail flick test, oral administration; type: functional
In short: (§1)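 Mouse tail-flick test against a noxious heat stimulus (D'Amour–Smith method), with drug given by the stated route. […] Where no exact ED50 was obtained, the percentage of animals showing analgesia is reported.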

Mus musculus [2] = assay: Analgesic activity in tail flick test, subcutaneous administration; type: functional; in short: as §1
Mus musculus [3] = assay: Analgesic activity using PQW test, oral administration; type: functional; details: Mus musculus, po; read-out: ED50
In short: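 Oral drug in mice, followed by phenylbenzoquinone-induced writhing. Analgesia is scored as fewer abdominal contractions in a group of five animals than in a control group. ED50 is the dose that reduces contractions by 50%, estimated graphically by the Litchfield method. Otherwise the percentage of animals showing analgesia is given.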

Opioid receptor [4] = target: T1, Opioid receptor (Rattus norvegicus, UniProt P33533+P34975+P33535); assay: Inhibition of [3H]naloxone binding to rat brain membrane with 100 mM NaCl.
Opioid receptor [5] = target: T1, Opioid receptor; assay: Inhibition of [3H]-Naloxone binding to rat brain membrane without NaCl
Mus musculus [6] = assay: 5 HTP (5-hydroxytryptophan) antagonism in mouse 0.5 hr after subcutaneous administration (0.003-0.1 dose range).; type: functional; details: sc
In short: (§2)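 Mice received drug sc over the stated dose range, then DL-5-hydroxytryptophan to induce head twitches. ED50 is the dose that cut the mean number of head twitches by 50% versus a saline-treated control group (N = 5-10). It was estimated graphically by the Litchfield method.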

Mus musculus [7] = assay: 5 HTP (5-hydroxytryptophan) antagonism in mouse 0.5 hr after subcutaneous administration (0.01-0.3 dose range).; type: functional; details: sc; in short: as §2
[8] = target: T2, Serotonin (5-HT) receptor (Homo sapiens) (UniProt P30939+P41595+Q13639+P28222+P46098+P08908+P28221+P28223+P28335+P28566+P34969+P50406+P47898+A5X5Y0+O95264+Q70Z44+Q8WXA8); assay: Serotonin antagonism in guinea pig 0.5 hr after subcutaneous administration.; type: functional, organism-based; details: Cavia porcellus; target entry is the homologue from another species
In short: (§3)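 Guinea pigs were protected against a lethal serotonin dose, per the cited Roemer and Weidmann method. Test substance was given subcutaneously or orally, as named in each line. Protection was assessed at the stated interval after dosing (0.5, 6 or 24 h). ED50 (mg/kg) was estimated graphically by the Litchfield method.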

[9] = target: T2, Serotonin (5-HT) receptor (Homo sapiens); assay: Serotonin antagonism in guinea pig 24 hr after oral administration.; type: functional, organism-based; details: Cavia porcellus; target entry is the homologue from another species; in short: as §3
[10] = target: T2, Serotonin (5-HT) receptor (Homo sapiens); assay: Serotonin antagonism in guinea pig 6 h after subcutaneous administration.; type: functional, organism-based; details: Cavia porcellus; target entry is the homologue from another species; in short: as §3
[11] = target: T2, Serotonin (5-HT) receptor (Homo sapiens); assay: Serotonin antagonism in guinea pig 0.5 hr after oral administration.; type: functional, organism-based; details: Cavia porcellus; target entry is the homologue from another species; in short: as §3
[12] = target: T2, Serotonin (5-HT) receptor (Homo sapiens); assay: Serotonin antagonism in guinea pig 6 hr after oral administration.; type: functional, organism-based; details: Cavia porcellus; target entry is the homologue from another species; in short: as §3
[13] = target: T2, Serotonin (5-HT) receptor (Homo sapiens); assay: Serotonin antagonism in guinea pig 24 hr after subcutaneous administration.; type: functional, organism-based; details: Cavia porcellus; target entry is the homologue from another species; in short: as §3
Mus musculus [14] = assay: 5 HTP (5-hydroxytryptophan) antagonism in mouse 0.5 h after subcutaneous administration (0.03-0.1 dose range).; type: functional; details: sc; in short: as §2
[15] = Mus musculus, Tail, po, read-out: ED50
[16] = Mus musculus, Tail, sc, read-out: ED50

For `CCCCN(CCCC)C(=O)C(C)C1(O)CCN(CCc2ccccc2Cl)CC1.O=C(O)/C=C/C(=O)O` (centres undefined), the ED50 (Mus musculus [1]; [15]) was under 100 mg/kg, the ED50 (Mus musculus [2]; [16]) was under 50 mg/kg and the ED50 (Mus musculus [3]) was under 30 mg/kg.

With `C=CCN1CCC(O)(C(C)C(=O)N(C)C2CCCCC2)CC1.O=C(O)/C=C/C(=O)O` (centres undefined) the ED50 (Mus musculus [2]; [16]) was 32 mg/kg and the ED50 (Mus musculus [3]) was 1 mg/kg.

`C=CCN(C(=O)C(C)C1(O)CCN(CCc2ccccc2Cl)CC1)c1ccccc1OC.O=C(O)/C=C\C(=O)O` (centres undefined) gave an IC50 (Opioid receptor [4]) of 0.0029 µM, an IC50 (Opioid receptor [5]) of 0.00041 µM and an ED50 (Mus musculus [1]; [15]) of 7.6 mg/kg. For the same compound, the ED50 (Mus musculus [2]; [16]) was 0.09 mg/kg and the ED50 (Mus musculus [3]) was 0.56 mg/kg.

For `CC(C(=O)NC1CCCCC1)C1(O)CCN(CCc2ccccc2Cl)CC1.O=C(O)/C=C\C(=O)O` (centres undefined), the ED50 (Mus musculus [1]; [15]) was under 56 mg/kg, the ED50 (Mus musculus [2]; [16]) was over 3.2 mg/kg and the ED50 (Mus musculus [3]) was over 56 mg/kg.

`C=CCN(C(=O)C(C)C1(O)CCN(CCc2ccccc2Cl)CC1)C1CCCCC1.O=C(O)/C=C\C(=O)O` (centres undefined) was tested, and the IC50 (Opioid receptor [4]) was 0.02 µM, the IC50 (Opioid receptor [5]) was 0.0024 µM and the ED50 (Mus musculus [2]; [16]) was 4 mg/kg. The ED50 (Mus musculus [3]) was under 32 mg/kg.

Compound `CC(C(=O)N(C)c1cccc(O)c1)C1(O)CCN(CCc2ccccc2Cl)CC1.O=C(O)/C=C/C(=O)O` (centres undefined) has an ED50 (Mus musculus [2]; [16]) of over 56 mg/kg and an ED50 (Mus musculus [3]) of over 18 mg/kg.

For `Br.CC(C)C(C(=O)N(C)C1CCCCC1)C1(O)CCN(CCc2ccccc2Cl)CC1` (centres undefined), the ED50 (Mus musculus [1]; [15]) was over 100 mg/kg, the ED50 (Mus musculus [2]; [16]) was over 56 mg/kg and the ED50 (Mus musculus [3]) was under 56 mg/kg.

Compound `CN1CCC(=C2c3ccccc3C=Cc3ccccc32)CC1` [CYPROHEPTADINE] has an ED50 (Mus musculus [6]) of 0.015 mg/kg.

With `CCC(=O)OC1(C(C)C(=O)N(C)C2CCCCC2)CCN(CCc2ccccc2Cl)CC1` (centres undefined) the ED50 (Mus musculus [2]; [16]) was under 3.2 mg/kg and the ED50 (Mus musculus [3]) was under 56 mg/kg.

With `CN(C(=O)CC1(O)CCN(CCc2ccccc2Cl)CC1)C1CCCCC1.Cl` the ED50 (Mus musculus [1]; [15]) was under 56 mg/kg, the ED50 (Mus musculus [2]; [16]) was over 3.2 mg/kg and the ED50 (Mus musculus [3]) was over 18 mg/kg.

Compound `CC(C(=O)N(C)C1CCCCC1)C1(O)CCN(CCc2ccccc2Cl)CC1.O=C(O)/C=C\C(=O)O` (stereo in doubt; 15) has an IC50 (Opioid receptor [4]) of 0.45 µM, an IC50 (Opioid receptor [5]) of 0.045 µM and an ED50 (Mus musculus [1]) of 22 mg/kg. The ED50 (Mus musculus [2]) was 3.2 mg/kg, the ED50 (Mus musculus [3]) was 10.8 mg/kg and the ED50 (Mus musculus [7]) was 0.07 mg/kg.

`COc1ccccc1NC(=O)C(C)C1(O)CCN(CCc2ccccc2Cl)CC1.O=C(O)/C=C/C(=O)O` (centres undefined) showed an ED50 (Mus musculus [2]; [16]) of over 18 mg/kg and an ED50 (Mus musculus [3]) of 5.6 mg/kg.

`CC(C(=O)N(C)C1CCCCC1)C1(O)CCN(CCc2ccccc2Cl)CC1` (centres undefined) [PIPRAMADOL] showed an ED50 (Mus musculus [1]; [15]) of 100 mg/kg, an ED50 (Mus musculus [2]; [16]) of 3.8 mg/kg and an ED50 (Mus musculus [3]) of 10 mg/kg.

`CCOc1ccccc1N(CC)C(=O)C(C)C1(O)CCN(CCc2ccccc2Cl)CC1` (centres undefined) was tested, and the IC50 (Opioid receptor [4]) was 0.0018 µM, the IC50 (Opioid receptor [5]) was 0.00055 µM and the ED50 (Mus musculus [1]; [15]) was 10 mg/kg. The ED50 (Mus musculus [2]; [16]) was 0.26 mg/kg and the ED50 (Mus musculus [3]) was 1.8 mg/kg.

`Br.CCCCCCCN1CCC(O)(C(C)C(=O)N(C)C2CCCCC2)CC1` (centres undefined) gave an ED50 (Mus musculus [1]; [15]) of over 100 mg/kg, an ED50 (Mus musculus [2]; [16]) of over 56 mg/kg and an ED50 (Mus musculus [3]) of over 56 mg/kg.

`CN1CC[C@]23c4c5ccc(O)c4O[C@H]2[C@@H](O)C=C[C@H]3[C@H]1C5` [MORPHINE] showed an ED50 (Mus musculus [1]; [15]) of 23 mg/kg, an ED50 (Mus musculus [2]; [16]) of 3.4 mg/kg and an ED50 (Mus musculus [3]) of 1.4 mg/kg.

`CC(C(=O)N(C)C1CCCCC1)C1(O)CCN(CCc2ccccc2Cl)CC1` (stereo in doubt; 15) gave an ED50 [8] of 0.015 mg/kg, an ED50 [9] of 0.045 mg/kg and an ED50 [10] of 0.007 mg/kg. It also gave an ED50 [11] of 0.01 mg/kg, an ED50 [12] of 0.009 mg/kg and an ED50 [13] of 0.028 mg/kg.

Compound `CC(C(=O)N(C)C1CCCCC1)C1(O)CCN(CCc2ccccc2)CC1.Cl` (centres undefined) has an ED50 (Mus musculus [1]; [15]) of over 56 mg/kg, an ED50 (Mus musculus [2]; [16]) of 18 mg/kg and an ED50 (Mus musculus [3]) of 18 mg/kg.

Compound `CC(C(=O)N(C)C1CCCCC1)C1CCN(CCc2ccccc2Cl)CC1.Cl` (centres undefined) has an ED50 (Mus musculus [1]; [15]) of 37 mg/kg, an ED50 (Mus musculus [2]; [16]) of 2.9 mg/kg and an ED50 (Mus musculus [3]) of under 18 mg/kg.

With `CN(C(=O)C(C)(C)C1(O)CCN(CCc2ccccc2Cl)CC1)C1CCCCC1` [PIPRADIMADOL] the IC50 (Opioid receptor [4]) was 0.825 µM, the ED50 (Mus musculus [14]) was 0.1 mg/kg and the ED50 [8] was 0.055 mg/kg. It also gave an ED50 [9] of 0.135 mg/kg, an IC50 (Opioid receptor [5]) of 0.55 µM and an ED50 [10] of 0.05 mg/kg. It also gave an ED50 [11] of 0.103 mg/kg, an ED50 [12] of 0.14 mg/kg and an ED50 [13] of over 0.1 mg/kg. The ED50 (Mus musculus [1]; [15]) was over 100 mg/kg, the ED50 (Mus musculus [2]; [16]) was 21 mg/kg and the ED50 (Mus musculus [3]) was 26 mg/kg.

For `COc1ccccc1N(C)C(=O)C(C)C1(O)CCN(CCc2ccccc2Cl)CC1.O=C(O)/C=C\C(=O)O` (centres undefined), the IC50 (Opioid receptor [4]) was 0.051 µM, the IC50 (Opioid receptor [5]) was 0.0033 µM and the ED50 (Mus musculus [1]; [15]) was over 18 mg/kg. For the same compound, the ED50 (Mus musculus [2]; [16]) was 0.68 mg/kg and the ED50 (Mus musculus [3]) was 18 mg/kg.
